The values below come from ChEMBL document CHEMBL1128251, “Antimalarial activity of new dihydroartemisinin derivatives. 6. alpha-Alkylbenzylic ethers” (J Med Chem, 1995).

In brackets after ≈: the same amount, converted by molar mass.

The subject of assay [1] is Plasmodium falciparum. The experiment in a line: In vitro antimalarial activity against Plasmodium falciparum W2 Indochina. In kind it is functional, organism-based. In outline:
(§1)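 Clones D-6 and W-2 tested in parallel. Compounds dissolved in DMSO, diluted 400-fold in RPMI 1640 with 25 mM Hepes, 32 mM NaHCO3 and 10% human plasma, then serially diluted 2-fold over 11 concentrations. Parasites preexposed 48 h at 37 °C under 5% O2/5% CO2/90% N2, then [3H]hypoxanthine added for 18 h; DNA harvested, uptake counted by scintillation. IC50 from logistic dose-response model; arithmetic mean of ≥3 runs.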

The subject of assay [2] is Plasmodium falciparum. Briefly: In vitro antimalarial activity against Plasmodium falciparum D6 (Sierra Leone I). In kind it is functional, organism-based. Summed up: as §1

With `CCOC(=O)C[C@@H](O[C@H]1O[C@@H]2O[C@@]3(C)CC[C@H]4[C@H](C)CCC([C@H]1C)[C@@]24OO3)c1ccccc1` (some centres undefined), the IC50 in assay [1] is 0.213 ng/mL (≈ 0.463 nM); in assay [2] it was 0.496 ng/mL (≈ 1.08 nM).
`CCC[C@H](Cc1ccccc1)O[C@H]1O[C@@H]2O[C@@]3(C)CC[C@H]4[C@H](C)CCC([C@H]1C)[C@@]24OO3` (some centres undefined): the figures for the IC50 in assay [1] and in assay [2] were 1.92 ng/mL (≈ 4.45 nM) and 3.05 ng/mL (≈ 7.08 nM), respectively.
In the same order, the values of `CCC[C@@H](Cc1ccccc1)O[C@H]1O[C@@H]2O[C@@]3(C)CC[C@H]4[C@H](C)CCC([C@H]1C)[C@@]24OO3` (some centres undefined) are 0.697 ng/mL (≈ 1.62 nM) and 0.972 ng/mL (≈ 2.26 nM).
For `COC(=O)c1ccc([C@H](C)O[C@H]2O[C@@H]3O[C@@]4(C)CC[C@H]5[C@H](C)CCC([C@H]2C)[C@@]35OO4)cc1` (some centres undefined), the results for the IC50 in assay [1] and in assay [2] were 0.335 ng/mL (≈ 0.751 nM) and 0.692 ng/mL (≈ 1.55 nM), respectively.
In the case of `CCOC(=O)C[C@H](O[C@H]1O[C@@H]2O[C@@]3(C)CC[C@H]4[C@H](C)CCC([C@H]1C)[C@@]24OO3)c1ccc([N+](=O)[O-])cc1` (some centres undefined), the IC50 worked out at 0.0487 ng/mL (≈ 0.0963 nM) in assay [1] and 0.246 ng/mL (≈ 0.487 nM) in assay [2].
On to `C[C@@H]1CCC2[C@@H](C)[C@@H](O[C@H](C)c3ccc(C(=O)O)cc3)O[C@@H]3O[C@@]4(C)CC[C@@H]1[C@@]23OO4` (some centres undefined), for which the IC50 was 2.54 ng/mL (≈ 5.86 nM) in assay [1] and 5.77 ng/mL (≈ 13.3 nM) in assay [2].
For `C[C@@H]1CCC2[C@@H](C)[C@@H](O[C@H](C)c3ccc(C(F)(F)F)cc3)O[C@@H]3O[C@@]4(C)CC[C@@H]1[C@@]23OO4` (some centres undefined), in that order: 1.15 ng/mL (≈ 2.51 nM) and 1.46 ng/mL (≈ 3.19 nM).
With `COC(=O)c1ccc([C@@H](C)O[C@H]2O[C@@H]3O[C@@]4(C)CC[C@H]5[C@H](C)CCC([C@H]2C)[C@@]35OO4)cc1` (some centres undefined), the values for the IC50 in assay [1] and in assay [2] were 0.337 ng/mL (≈ 0.754 nM) and 0.921 ng/mL (≈ 2.06 nM), respectively.
For the molecule `C[C@@H]1CCC2[C@@H](C)[C@@H](O[C@H](CC(=O)O)c3ccc([N+](=O)[O-])cc3)O[C@@H]3O[C@@]4(C)CC[C@@H]1[C@@]23OO4` (some centres undefined), the IC50 stood at 1.35 ng/mL (≈ 2.82 nM) in assay [1] and 2.87 ng/mL (≈ 6.01 nM) in assay [2].
Regarding `CCOC(=O)C[C@@H](O[C@H]1O[C@@H]2O[C@@]3(C)CC[C@H]4[C@H](C)CCC([C@H]1C)[C@@]24OO3)c1ccc([N+](=O)[O-])cc1` (some centres undefined), the IC50 in assay [1] turned out to be 0.23 ng/mL (≈ 0.454 nM); in assay [2], 0.563 ng/mL (≈ 1.11 nM).
In the same order, the values of `C[C@H](O[C@H]1O[C@@H]2O[C@@]3(C)CC[C@H]4[C@H](C)CCC([C@H]1C)[C@@]24OO3)c1ccc(C(=O)O)cc1` (some centres undefined) are 1.23 ng/mL (≈ 2.85 nM) and 2.94 ng/mL (≈ 6.79 nM).
For `CCOC(=O)[C@H](O[C@H]1O[C@@H]2O[C@@]3(C)CC[C@H]4[C@H](C)CCC([C@H]1C)[C@@]24OO3)c1ccccc1` (some centres undefined), in that order: 0.0938 ng/mL (≈ 0.21 nM) and 0.287 ng/mL (≈ 0.643 nM).
Regarding `CCOC(=O)[C@@H](O[C@H]1O[C@@H]2O[C@@]3(C)CC[C@H]4[C@H](C)CCC([C@H]1C)[C@@]24OO3)c1ccccc1` (some centres undefined), the IC50 amounted to 0.227 ng/mL (≈ 0.507 nM) in assay [1] and 0.509 ng/mL (≈ 1.14 nM) in assay [2].
In the case of `CCOC(=O)C[C@H](O[C@H]1O[C@@H]2O[C@@]3(C)CC[C@H]4[C@H](C)CCC([C@H]1C)[C@@]24OO3)c1ccccc1` (some centres undefined), the IC50 in assay [1] turned out to be 0.144 ng/mL (≈ 0.312 nM); in assay [2] it was 0.459 ng/mL (≈ 0.997 nM).
For the molecule `C[C@@H]1[C@H](OCc2ccc(C(=O)O)cc2)O[C@@H]2O[C@@]3(C)CC[C@@H]4[C@@H](C)CC[C@@H]1[C@]24OO3` [ARTELINIC ACID], the IC50 amounted to 2.08 ng/mL (≈ 4.97 nM) in assay [1] and 4.87 ng/mL (≈ 11.6 nM) in assay [2].
In the same order, the values of `CO[C@H]1O[C@@H]2O[C@@]3(C)CC[C@H]4[C@H](C)CC[C@@H]([C@H]1C)[C@@]24OO3` [ARTEMETHER] are 0.301 ng/mL (≈ 1.01 nM) and 0.869 ng/mL (≈ 2.91 nM).
For `C[C@@H]1CC[C@H]2[C@@H](C)C(=O)O[C@@H]3O[C@@]4(C)CC[C@@H]1[C@]32OO4` [ARTEMISININ], in that order: 1.01 ng/mL (≈ 3.6 nM) and 2.3 ng/mL (≈ 8.15 nM).

The IC50 is the point on the concentration scale where inhibition reaches its midpoint.
